Experimental data: the array DNA melting data of Ke et al. (doi:10.1101/2024.01.08.574731)

What was measured:
[1] = folding enthalpy; higher = less favourable; fluorescence melt of hairpins on a sequencing array, two-state fit; details: sodium 0.088 M
Method in brief: (§1)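 On a sequenced MiSeq flow cell, library hairpins with annealed Cy3 and quencher oligos were imaged for Cy3 fluorescence in 2.5 °C steps up to 60 °C, in 50 mM Na-HEPES pH 8.0, 25 mM NaCl. Normalisation used pre-quench Cy3 and control constructs. Bootstrapped two-state fits gave melting temperature and folding enthalpy, combined by inverse variance across four replicates and with fitted temperatures raised by 9.35 °C to match UV melts.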

[2] = melting temperature; fluorescence melt of hairpins on a sequencing array, two-state fit, raised by 9.35 °C to match UV melts; details: sodium 0.088 M
Method in brief: as §1

Sequence: GTCTTCCGAAAGGAGGAC (((.(((....))).)))
- folding enthalpy [1]: -38.2 kcal/mol
- Tm [2]: 54.5 °C

Sequence: GATCATAGGAATGATC ((((((....))))))
- folding enthalpy [1]: -26 kcal/mol
- Tm [2]: 44.3 °C

Sequence: GCTAGTGAAAACTAGC ((((((....))))))
- folding enthalpy [1]: -36.3 kcal/mol
- Tm [2]: 56.9 °C

Sequence: GCGCACGAAAGTGTCGC ((((((....))).)))
- folding enthalpy [1]: -27.6 kcal/mol
- Tm [2]: 64.2 °C

Sequence: GGAGCACGAAAGTGTCC (((.(((....))))))
- folding enthalpy [1]: -16.4 kcal/mol
- Tm [2]: 48.5 °C

Sequence: GCATATGGAAACATGTGC (((.(((....))).)))
- folding enthalpy [1]: -36.6 kcal/mol
- Tm [2]: 49 °C

Sequence: GCCCTAGGAAACTAGGAC (.(((((....))))).)
- folding enthalpy [1]: -19.6 kcal/mol
- Tm [2]: 37.7 °C

Sequence: GTTTCTGAAAAGAAAC ((((((....))))))
- folding enthalpy [1]: -37 kcal/mol
- Tm [2]: 50.2 °C

Sequence: GCAGCCACGAAAGTGTGC (((..(((....))))))
- folding enthalpy [1]: -12.5 kcal/mol
- Tm [2]: 40.2 °C

Sequence: GAACTGACGAAAGTCTTC (((..(((....))))))
- folding enthalpy [1]: -8.83 kcal/mol
- Tm [2]: 23.7 °C

Sequence: GCTCCAGGAAACCAGAGC ((((..(....)..))))
- folding enthalpy [1]: -19.4 kcal/mol
- Tm [2]: 34.4 °C

Sequence: GCTCGAGGAAACTCGGGC ((.((((....)))).))
- folding enthalpy [1]: -38.9 kcal/mol
- Tm [2]: 59.9 °C

Sequence: GCAAAGCGAAAGCCATGC (((..((....))..)))
- folding enthalpy [1]: -12.3 kcal/mol
- Tm [2]: 32.2 °C

Sequence: GAGTCTGGAAACAGACCC (.(((((....))))).)
- folding enthalpy [1]: -14.2 kcal/mol
- Tm [2]: 38 °C

Sequence: GGATGAGGAAACCCATCC (((((.(....).)))))
- folding enthalpy [1]: -30.3 kcal/mol
- Tm [2]: 44.6 °C

Sequence: GACAAGCGAAAGCTCGTC (((.(((....))).)))
- folding enthalpy [1]: -21 kcal/mol
- Tm [2]: 49.3 °C

Sequence: GATCCCTCTGGGGATC ((((((....))))))
- folding enthalpy [1]: -39.1 kcal/mol
- Tm [2]: 61.5 °C

Sequence: CGTGCGGAAACGCCACG ((((((....))).)))
- folding enthalpy [1]: -25.4 kcal/mol
- Tm [2]: 53.8 °C

Sequence: GACTCACGAAAGTGTGTC (((.(((....))).)))
- folding enthalpy [1]: -38.5 kcal/mol
- Tm [2]: 53.7 °C

Sequence: GGCTGCGAAAGCAGCGCC ((((((....)))..)))
- folding enthalpy [1]: -5.65 kcal/mol
- Tm [2]: 68.8 °C

Sequence: GACTACGAAAGTAACGTC ((((((....)))..)))
- folding enthalpy [1]: -16 kcal/mol
- Tm [2]: 31.8 °C

Sequence: GATCTATGGCTAGATC ((((((....))))))
- folding enthalpy [1]: -30.1 kcal/mol
- Tm [2]: 37.6 °C

Sequence: GTGCCCGAAAGGGTACAC ((((((....)))..)))
- folding enthalpy [1]: -13.9 kcal/mol
- Tm [2]: 61.6 °C

Sequence: GCCCCAGGAAACCGGGAC (.(((.(....).))).)
- folding enthalpy [1]: -16.3 kcal/mol
- Tm [2]: 31.1 °C

Sequence: GTGTCCGGAAACGGATGC (..((((....))))..)
- folding enthalpy [1]: -25.7 kcal/mol
- Tm [2]: 48 °C

Sequence: AATGGGAAACCATT (((((....)))))
- folding enthalpy [1]: -14.1 kcal/mol
- Tm [2]: 37.7 °C

Sequence: GCATGCGGAAACGCGTGC (((.(((....))).)))
- folding enthalpy [1]: -45.2 kcal/mol
- Tm [2]: 67.6 °C

Sequence: GATCTTGCAAAAGATC ((((((....))))))
- folding enthalpy [1]: -37.5 kcal/mol
- Tm [2]: 53.5 °C

Sequence: GATCCACCCGTGGATC ((((((....))))))
- folding enthalpy [1]: -40.4 kcal/mol
- Tm [2]: 57.9 °C

Sequence: GTTAACGGAAACGTTAGC (.(((((....))))).)
- folding enthalpy [1]: -21.3 kcal/mol
- Tm [2]: 42.9 °C

Sequence: GCCCTCGAAAGAGAAGGC ((((((....)))..)))
- folding enthalpy [1]: -22.2 kcal/mol
- Tm [2]: 48.3 °C

Sequence: GGTCGCGAAAGCGTGACC ((((((....)))..)))
- folding enthalpy [1]: -18.2 kcal/mol
- Tm [2]: 53.1 °C

Sequence: GTGCCCGAAAGGGCCAC ((((((....))).)))
- folding enthalpy [1]: -7.47 kcal/mol
- Tm [2]: 57.2 °C

Sequence: GCTATGGAAACATAGC ((((((....))))))
- folding enthalpy [1]: -35.4 kcal/mol
- Tm [2]: 55.6 °C

Sequence: GTTGTCGGAAACGGTAAC (((..((....))..)))
- folding enthalpy [1]: -21.9 kcal/mol
- Tm [2]: 33.1 °C

Sequence: GATCTCGAGGAGATC ((((((...))))))
- folding enthalpy [1]: -34.5 kcal/mol
- Tm [2]: 52.8 °C

Sequence: GCCCAGCGAAAGCCTGGC (((..((....))..)))
- folding enthalpy [1]: -13 kcal/mol
- Tm [2]: 56.1 °C

Sequence: GATCCCTTAGGGGATC ((((((....))))))
- folding enthalpy [1]: -43.7 kcal/mol
- Tm [2]: 61.3 °C

Sequence: GTATGCACGAAAGTGTAC (((..(((....))))))
- folding enthalpy [1]: -9.37 kcal/mol
- Tm [2]: 31.1 °C

Sequence: GCTTGAACGAAAGTTAGC (((..(((....))))))
- folding enthalpy [1]: -13.7 kcal/mol
- Tm [2]: 36.1 °C

Sequence: GCACTGCGAAAGCAGCGC ((.((((....)))).))
- folding enthalpy [1]: -28.9 kcal/mol
- Tm [2]: 69.1 °C

Sequence: GGCTCGTCGAAAGACGCC (((..(((....))))))
- folding enthalpy [1]: -9.65 kcal/mol
- Tm [2]: 42 °C

Sequence: GCACAGCGAAAGCAGAGC ((.(.((....)).).))
- folding enthalpy [1]: -13.7 kcal/mol
- Tm [2]: 47.3 °C

Sequence: GCGTTGGGAAACTAACGC (((((.(....).)))))
- folding enthalpy [1]: -47.8 kcal/mol
- Tm [2]: 55.5 °C

Sequence: GTTTCCCGAAAGGGGAAC (((.(((....))).)))
- folding enthalpy [1]: -36.2 kcal/mol
- Tm [2]: 56.1 °C

Sequence: GGCATCGAAAGATTAGCC ((((((....)))..)))
- folding enthalpy [1]: -28.2 kcal/mol
- Tm [2]: 43.7 °C

Sequence: GGTCATGAAAATGACC ((((((....))))))
- folding enthalpy [1]: -38 kcal/mol
- Tm [2]: 59.5 °C

Sequence: GATCATACCAATGATC ((((((....))))))
- folding enthalpy [1]: -39.4 kcal/mol
- Tm [2]: 48.4 °C

Sequence: GGTGAGGGAAACCCCACC ((((.((....)).))))
- folding enthalpy [1]: -39.2 kcal/mol
- Tm [2]: 50.5 °C

Sequence: GCGACCGGAAACGGTTGC ((.((((....)))).))
- folding enthalpy [1]: -41.1 kcal/mol
- Tm [2]: 64.6 °C

Sequence: GTCGGGACGAAAGTCGAC (((..(((....))))))
- folding enthalpy [1]: -18.9 kcal/mol
- Tm [2]: 47.5 °C

Sequence: GAAGACGAAAGTCGGTTC ((((((....)))..)))
- folding enthalpy [1]: -12.8 kcal/mol
- Tm [2]: 34.4 °C

Sequence: GCAGGCGAAAGCCCTGC ((((((....))).)))
- folding enthalpy [1]: -19.2 kcal/mol
- Tm [2]: 65.6 °C

Sequence: CGAGTTCGGAAACGATCG (((..(((....))))))
- folding enthalpy [1]: -10.2 kcal/mol
- Tm [2]: 30.8 °C

Sequence: GAATGGGGAAACCCACTC ((.((((....)))).))
- folding enthalpy [1]: -13.1 kcal/mol
- Tm [2]: 30 °C

Sequence: GACCTAGGAAACTAGGTC (((((((....)))))))
- folding enthalpy [1]: -42 kcal/mol
- Tm [2]: 60.5 °C

Sequence: GTTCTTGGAAACGAGAAC (((((.(....).)))))
- folding enthalpy [1]: -28.6 kcal/mol
- Tm [2]: 43.6 °C

Sequence: GATCTTTAGAAGATC ((((((...))))))
- folding enthalpy [1]: -24.7 kcal/mol
- Tm [2]: 38.7 °C

Sequence: GATTCGGGAAACCGAATC (((((((....)))))))
- folding enthalpy [1]: -47.5 kcal/mol
- Tm [2]: 60.4 °C

Sequence: GCAGGGGGAAACTCCTGC (((((.(....).)))))
- folding enthalpy [1]: -43.4 kcal/mol
- Tm [2]: 57.6 °C

Sequence: GGGTACGAAAGTAGCCC ((((((....))).)))
- folding enthalpy [1]: -26.3 kcal/mol
- Tm [2]: 56.2 °C

Sequence: GCGTAACCACGC ((((....))))
- folding enthalpy [1]: -23.3 kcal/mol
- Tm [2]: 54.8 °C

Sequence: GTAGGAGAAATCCTAC ((((((....))))))
- folding enthalpy [1]: -26.7 kcal/mol
- Tm [2]: 47.3 °C

Sequence: GCGAACGAAAGTTCTCGC ((((((....)))..)))
- folding enthalpy [1]: -18.8 kcal/mol
- Tm [2]: 45.6 °C

Sequence: GACTCGGGAAACCGAATC ((.((((....)))).))
- folding enthalpy [1]: -18.2 kcal/mol
- Tm [2]: 35.4 °C

Sequence: GATCTCCCTAGAGATC ((((((....))))))
- folding enthalpy [1]: -36.2 kcal/mol
- Tm [2]: 55.7 °C

Sequence: GACTATGCGAAAGCAGTC (((..(((....))))))
- folding enthalpy [1]: -15.3 kcal/mol
- Tm [2]: 44 °C

Sequence: GGAGACGCGAAAGCGTCC (((..(((....))))))
- folding enthalpy [1]: -7.09 kcal/mol
- Tm [2]: 45.3 °C

Sequence: GATCTTGTAGAAGATC ((((((....))))))
- folding enthalpy [1]: -27.5 kcal/mol
- Tm [2]: 46.4 °C
